Key:
[1] = test system: Human immunodeficiency virus 1; experiment: Antiviral activity against wild type HIV1 3B infected in human MT4 cells assessed as inhibition of virus-induced cytopathogenicity after 5 days by MTT assay; type: functional, organism-based; conditions: Human immunodeficiency virus 1, 3B, MT4, 120 h
In short: (§1)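 MT-4 cells in exponential growth were pelleted (5 min, 220 g) and resuspended at 6×10^5 cells/mL. They were infected at the start with 100-300 CCID50 of virus stock and exposed to serial 5-fold compound dilutions in triplicate wells. Viability was read by MTT at 540 and 690 nm after 5 days, using the median OD of three wells. EC50 is the concentration giving 50% protection from viral cytopathic effect.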

[2] = Cytotoxicity against human MT4 cells after 5 days by MTT assay; type: cell-based
In short: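 Mock-infected MT-4 cells received culture medium in place of virus, at 6×10^5 cells/mL, run in parallel triplicate wells with serial 5-fold compound dilutions. After 5 days, MTT reduction was read at 540 and 690 nm, using the median OD of three wells. CC50 is the concentration lowering OD540 of the mock-infected control by 50%.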

[3] = test system: Human immunodeficiency virus 1; experiment: Antiviral activity against HIV1 harboring reverse transcriptase K103N/Y181C mutant infected in human MT4 cells assessed as inhibition of virus-induced cytopathogenicity after 5 days by MTT assay; type: functional, organism-based; conditions: Human immunodeficiency virus 1, MT4, 120 h
In short: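 MT-4 cells (6×10^5 cells/mL after spinning at 220 g for 5 min) infected with 100-300 CCID50 of the double RT mutant strain derived from wild-type LAI. Serial 5-fold compound dilutions tested in triplicate alongside mock-infected wells. Viability read by MTT at 540 and 690 nm on day 5, using the median OD of three wells. IC50 is the concentration giving 50% protection from viral cytopathic effect.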

[4] = Selectivity index, ratio of CC50 for human MT4 cells to IC50 for wild type HIV1 3B; type: functional
[5] = test system: Human immunodeficiency virus 2; experiment: Antiviral activity against HIV2 ROD infected in human MT4 cells assessed as inhibition of virus-induced cytopathogenicity after 5 days by MTT assay; type: functional, organism-based; conditions: Human immunodeficiency virus 2, ISOLATE ROD, MT4, 120 h; in short: as §1
[6] = Ratio of compound selectivity index to zidovudine selectivity index for human MT4 cells
[7] = test system: Human immunodeficiency virus 1; experiment: Ratio of zidovudine IC50 to compound IC50 for wild type HIV1 3B; type: functional

Work on N#Cc1ccc(Nc2nccc(C(NN)c3ccc(C#N)cc3)n2)cc1 (stereo not given) yielded an IC50 [1] of 0.234 µM, a CC50 at 120 h [2] of 40.2 µM and an IC50 [3] of 5.95 µM. For the same molecule, the “Ratio CC50/IC50” value [4] was 172 and the IC50 [5] was 2.92 µM.

With N#C/C=C/c1ccc(C(NN)c2ccnc(Nc3ccc(C#N)cc3)n2)cc1 (stereo not given) the IC50 [1] was 0.00175 µM, the CC50 at 120 h [2] was 186 µM and the IC50 [3] was 5.33 µM. The ratio of compound SI to zidovudine SI [6] was 7, the “Ratio CC50/IC50” value [4] was 106367 and the IC50 [5] was 5.05 µM. For the same molecule, the “Ratio IC50” value [7] was 4.

CNC(c1ccc(C#N)cc1)c1ccnc(Nc2ccc(C#N)cc2)n1 (stereo not given) gave an IC50 [1] of 15.2 µM, a CC50 at 120 h [2] of 189 µM and an IC50 [3] greater than 189 µM. The “Ratio CC50/IC50” value [4] was 12 and the IC50 [5] was greater than 189 µM.

Molecule CNC(c1ccc(/C=C/C#N)cc1)c1ccnc(Nc2ccc(C#N)cc2)n1 (stereo not given) has an IC50 [1] of 0.108 µM, a CC50 at 120 h [2] of 41.4 µM and an IC50 [3] greater than 41.4 µM. The “Ratio CC50/IC50” value [4] was 385 and the IC50 [5] was greater than 41.4 µM.

CNC(c1ccnc(Nc2ccc(C#N)cc2)n1)c1ccccc1Cl (stereo not given) gave an IC50 [1] of 0.063 µM, a CC50 at 120 h [2] of 36.1 µM and an IC50 [3] greater than 36.1 µM. The “Ratio CC50/IC50” value [4] was 571 and the IC50 [5] was greater than 6.09 µM.

In the case of CCNC(c1ccc(C#N)cc1)c1ccnc(Nc2ccc(C#N)cc2)n1 (stereo not given), the IC50 [1] is reported as 21.1 µM, the CC50 at 120 h [2] is reported as 158 µM and the IC50 [3] is reported as greater than 158 µM. The “Ratio CC50/IC50” value [4] was 7 and the IC50 [5] was greater than 158 µM.

For CCNC(c1ccc(/C=C/C#N)cc1)c1ccnc(Nc2ccc(C#N)cc2)n1 (stereo not given), the IC50 [1] was 0.192 µM, the CC50 at 120 h [2] was 37.3 µM and the IC50 [3] was greater than 37.3 µM. The “Ratio CC50/IC50” value [4] was 194 and the IC50 [5] was greater than 37.3 µM.

In the case of CCNC(c1ccnc(Nc2ccc(C#N)cc2)n1)c1ccccc1Cl (stereo not given), the IC50 [1] is reported as 0.35 µM, the CC50 at 120 h [2] is reported as 39.4 µM and the IC50 [3] is reported as greater than 39.4 µM. The “Ratio CC50/IC50” value [4] was 113 and the IC50 [5] was greater than 39.4 µM.

With CCCNC(c1ccc(C#N)cc1)c1ccnc(Nc2ccc(C#N)cc2)n1 (stereo not given) the IC50 [1] was no less than 9.45 µM, the CC50 at 120 h [2] was 34.9 µM and the IC50 [3] was greater than 34.9 µM. The “Ratio CC50/IC50” value [4] was “<=4” and the IC50 [5] was greater than 34.9 µM.

Work on CCCNC(c1ccc(/C=C/C#N)cc1)c1ccnc(Nc2ccc(C#N)cc2)n1 (stereo not given) yielded an IC50 [1] of 0.107 µM, a CC50 at 120 h [2] of 34 µM and an IC50 [3] greater than 37.3 µM. The “Ratio CC50/IC50” value [4] was 319 and the IC50 [5] was greater than 37.3 µM.

For CCCNC(c1ccnc(Nc2ccc(C#N)cc2)n1)c1ccccc1Cl (stereo not given), the IC50 [1] was 0.048 µM, the CC50 at 120 h [2] was 68.5 µM and the IC50 [3] was greater than 68.5 µM. For the same molecule, the “Ratio CC50/IC50” value [4] was 1422 and the IC50 [5] was greater than 68.5 µM.

For CC(C)NC(c1ccc(C#N)cc1)c1ccnc(Nc2ccc(C#N)cc2)n1 (stereo not given), the IC50 [1] was greater than 69.2 µM, the CC50 at 120 h [2] was 69.2 µM and the IC50 [3] was greater than 69.2 µM. It also gave an IC50 [5] greater than 69.2 µM.

Work on CC(C)NC(c1ccc(/C=C/C#N)cc1)c1ccnc(Nc2ccc(C#N)cc2)n1 (stereo not given) yielded an IC50 [1] of 0.08 µM, a CC50 at 120 h [2] of 32.3 µM and an IC50 [3] greater than 32.3 µM. For the same molecule, the “Ratio CC50/IC50” value [4] was 405 and the IC50 [5] was greater than 32.3 µM.

Work on CC(C)NC(c1ccnc(Nc2ccc(C#N)cc2)n1)c1ccccc1Cl (stereo not given) yielded an IC50 [1] of 0.04 µM, a CC50 at 120 h [2] of 35.5 µM and an IC50 [3] greater than 35.5 µM. For the same molecule, the “Ratio CC50/IC50” value [4] was 879 and the IC50 [5] was greater than 35.5 µM.

Work on CC(O)CNC(c1ccc(C#N)cc1)c1ccnc(Nc2ccc(C#N)cc2)n1 (stereo not given) yielded an IC50 [1] of 23.9 µM, a CC50 at 120 h [2] greater than 65 µM and an IC50 [3] greater than 65 µM. The “Ratio CC50/IC50” value [4] was greater than 3 and the IC50 [5] was greater than 65 µM.

With CC(O)CNC(c1ccnc(Nc2ccc(C#N)cc2)n1)c1ccccc1Cl (stereo not given) the IC50 [1] was 0.33 µM, the CC50 at 120 h [2] was 34.7 µM and the IC50 [3] was greater than 34.7 µM. The “Ratio CC50/IC50” value [4] was 105 and the IC50 [5] was greater than 34.7 µM.

Molecule N#Cc1ccc(Nc2nccc(C(NC3CC3)c3ccc(C#N)cc3)n2)cc1 (stereo not given) has an IC50 [1] greater than 34.7 µM, a CC50 at 120 h [2] of 34.7 µM and an IC50 [3] greater than 34.7 µM. For the same molecule, the “Ratio CC50/IC50” value [4] was less than 1 and the IC50 [5] was greater than 34.7 µM.

In the case of N#C/C=C/c1ccc(C(NC2CC2)c2ccnc(Nc3ccc(C#N)cc3)n2)cc1 (stereo not given), the IC50 [1] is reported as 0.196 µM, the CC50 at 120 h [2] is reported as 56.1 µM and the IC50 [3] is reported as greater than 56.1 µM. The “Ratio CC50/IC50” value [4] was 287 and the IC50 [5] was greater than 56.1 µM.

N#Cc1ccc(Nc2nccc(C(NC3CC3)c3ccccc3Cl)n2)cc1 (stereo not given) gave an IC50 [1] of 0.12 µM, a CC50 at 120 h [2] of 37.9 µM and an IC50 [3] greater than 37.9 µM. For the same molecule, the “Ratio CC50/IC50” value [4] was 317 and the IC50 [5] was greater than 37.9 µM.

For CC(C)Nc1cccnc1N1CCN(C(=O)c2cc3cc(NS(C)(=O)=O)ccc3[nH]2)CC1 [DELAVIRDINE], the IC50 [1] was 0.81 µM, the CC50 at 120 h [2] was 43.8 µM and the “Ratio CC50/IC50” value [4] was greater than 54.

In the case of O=C1Nc2ccc(Cl)cc2[C@@](C#CC2CC2)(C(F)(F)F)O1 [EFAVIRENZ], the IC50 [1] is reported as 0.0226 µM, the IC50 [3] is reported as 0.16 µM and the “Ratio CC50/IC50” value [4] is reported as greater than 280.

In the case of Nc1ccn([C@@H]2CS[C@H](CO)O2)c(=O)n1 [LAMIVUDINE], the IC50 [1] is reported as 3.89 µM, the CC50 at 120 h [2] is reported as greater than 87.2 µM and the “Ratio CC50/IC50” value [4] is reported as greater than 22. The IC50 [5] was 15.5 µM.

In the case of Cc1ccnc2c1NC(=O)c1cccnc1N2C1CC1 [NEVIRAPINE], the IC50 [1] is reported as 0.101 µM, the CC50 at 120 h [2] is reported as greater than 15 µM and the IC50 [3] is reported as 0.9 µM. For the same molecule, the “Ratio CC50/IC50” value [4] was greater than 148.

In the case of Cc1cn([C@H]2C[C@H](N=[N+]=[N-])[C@@H](CO)O2)c(=O)[nH]c1=O [ZIDOVUDINE], the IC50 [1] is reported as 0.0066 µM, the CC50 at 120 h [2] is reported as greater than 93.5 µM and the IC50 [3] is reported as 0.0077 µM. The “Ratio CC50/IC50” value [4] was greater than 14124 and the IC50 [5] was 0.0017 µM.

— ChEMBL document CHEMBL3286160, “Design and synthesis of a new series of modified CH-diarylpyrimidines as drug-resistant HIV non-nucleoside reverse transcriptase inhibitors” (Eur J Med Chem, 2014)
